High-throughput results: PubChem BioAssay, The Scripps Research Institute Molecular Screening Center
M4 ag – agonists of human muscarinic M4 receptor (CHRM4) | 360,000 tested, 0.14% active | CHO-K1 hM4/Gqi5, Fluo-8 calcium fluorescence; vehicle 0%, full acetylcholine response 100% | activation, % at 3 µM | P08173;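 active = activation above the run mean over all test wells plus 3 SD, cut at about 32% in these data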;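 also: peak over basal fluorescence ratio per well then scaled between controls; 0% = DMSO wells and 100% = acetylcholine at EC100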
M5 PAM – positive allosteric modulators of human muscarinic M5 receptor. AID 624038. CHO-K1 hM5, Fluo-8 calcium, ACh EC20 PAM; 0% = ACh EC20, 100% = ACh EC100. activation, % at 3 µM. 360,000 tested, 0.3% active;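 active = activation above the run cutoff, the mean activation of all test compounds plus 3 SD, cut at about 18% in these data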
Target sequence (P08912 whole entry, looked up): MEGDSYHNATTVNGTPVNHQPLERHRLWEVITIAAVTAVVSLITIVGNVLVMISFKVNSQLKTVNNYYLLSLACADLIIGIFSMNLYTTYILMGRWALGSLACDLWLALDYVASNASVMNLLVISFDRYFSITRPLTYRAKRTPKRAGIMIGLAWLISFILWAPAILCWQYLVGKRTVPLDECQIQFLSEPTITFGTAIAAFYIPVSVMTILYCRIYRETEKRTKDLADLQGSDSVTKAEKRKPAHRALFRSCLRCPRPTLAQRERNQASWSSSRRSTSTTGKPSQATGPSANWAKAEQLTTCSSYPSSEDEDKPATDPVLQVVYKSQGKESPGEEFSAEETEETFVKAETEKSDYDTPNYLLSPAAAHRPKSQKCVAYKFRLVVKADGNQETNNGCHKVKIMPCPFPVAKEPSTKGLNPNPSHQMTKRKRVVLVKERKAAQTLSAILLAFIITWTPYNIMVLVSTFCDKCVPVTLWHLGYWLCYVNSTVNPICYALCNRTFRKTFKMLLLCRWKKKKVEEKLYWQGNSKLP
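Assay system: CHO-K1 hM5 cells / Incubation: Fluo-8 loading 80 min at 37 °C plus 30 min room temperature / Technique: Fluo-8 calcium dye fluorescence, kinetic read / Repeats: single replicate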
CHRM5 agonist – agonists of human muscarinic M5 receptor (CHRM5). P08912. CHO-K1 hM5 cells, Fluo-8 calcium fluorescence; 0% DMSO wells, 100% maximal acetylcholine response. activation, % at 3 µM. 360,000 tested, 0.19% active. AID 624037;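 active = activation above the run's mean over test compounds plus 3 SD, cut at about 23% in these data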;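 also: signal is peak over basal fluorescence ratio across the kinetic read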
M4 PAM – potentiates acetylcholine response at human M4 receptor; activation, % at 3 µM; 360,000 tested, 0.4% active; AID 624126; P08173; CHO-K1 hM4/Gqi5, Fluo-8 calcium fluorescence, ACh EC20; 0% = ACh EC20, 100% = maximal ACh;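 active = activation above its plate's cutoff, the mean activation of sample wells plus 3 SD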
CHRM4 antagonist – blocks acetylcholine activation of human M4 receptor; P08173; CHO-hM4 cells, ACh EC80, Fluo-8 calcium fluorescence; inhibition, % at 3 µM; 360,000 tested, 0.73% active;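 active = inhibition above its plate's cutoff, the mean inhibition of sample wells plus 3 SD, cut at about 27% in these data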;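 also: 0% = acetylcholine EC80 with DMSO and 100% = DMSO without agonist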
M5 antag – blocks acetylcholine activation of human M5 receptor. 360,000 tested, 0.59% active. P08912. inhibition, % at 3 µM. AID 624040. CHO-hM5 cells, Fluo-8 calcium fluorescence, ACh EC80;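 active = inhibition above a per-plate cutoff, the mean of that plate's test compounds plus 3 SD, cut at about 27% in these data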;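 also: 0% = acetylcholine EC80 with DMSO and 100% = DMSO without agonist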
The depositor's hits bear a star. An excerpt weighted towards active compounds, which were near 1.9% of everything screened.

SMILES | M4 ag | M5 PAM | CHRM5 agonist | M4 PAM | CHRM4 antagonist | M5 antag
Nc1cc2c(cc1Cl)-c1ccc([N+](=O)[O-])cc1C2=NO | 10 | -18 | 18 | 2 | -12 | 25
CC1CCCCC1NC(=O)COc1ccccc1C#N (stereo not drawn) | 1 | 0 | 1 | 2 | 9 | 3
C[C@@H]1CN([C@H](C)CO)C(=O)CCCn2cc(nn2)CO[C@H]1CN(C)C(=O)Nc1ccc(-c2cccs2)cc1 | 1 | 2 | -1 | 1 | -15 | -15
CCc1ccc(NC(=O)C(C)OC(=O)/C=C/c2ccc(O)c(OC)c2)cc1 (stereo not drawn) | 27 | -15 | 35* | -10 | 6 | 14
N#C/C(=C/c1ccc(N2CCCCC2)o1)C(=O)Nc1ccc2ccccc2c1 | 181* | -21 | 457* | -23 | 84* | 91*
COc1ccc(CNC(=O)C2CC(c3ccc(F)cc3)=NO2)cc1 (stereo not drawn) | 1 | -1 | -2 | 36* | -1 | -8
COc1ccc(N2CCN(C(=O)COC(=O)/C=C/c3ccc(OC(F)F)cc3)CC2)cc1 | 1 | -1 | 3 | 23* | -21 | 0
CN1CCC(=NNC(=O)CN(c2ccccc2)S(=O)(=O)c2ccccc2)CC1 | 14 | -1 | -4 | -1 | -7 | 18
CS(=O)CSc1nc2c(cc1C#N)CCCC2 (stereo not drawn) | 1 | -24 | -4 | -16 | 58* | 22
CCOC(=O)c1ccc(NC(=O)CSc2nc3ncccc3[nH]2)cc1 | 5 | -8 | 4 | 4 | -16 | 7
CC#C[C@@H](CC)c1ccc2ccn(C)c2c1 | 0 | -5 | -5 | 1 | 6 | 27*
O=C(CCl)N(c1ccccc1)c1c[nH]c2ccccc12 | 2 | -3 | -5 | 2 | 0 | -2
Cn1nc(C(=O)Nc2cccc(C(F)(F)F)c2)c2ccccc2c1=O | -3 | -1 | -5 | 31* | 13 | -6
CCOC(=O)c1ccc(NC(=O)CSc2nnc(-c3cccs3)n2C)cc1 | 2 | 21* | 3 | 4 | -9 | -8
C[C@@H]1CN([C@@H](C)CO)S(=O)(=O)c2ccc(Br)cc2O[C@H]1CN(C)Cc1ccc(-c2ccccc2)cc1 | 1 | 2 | 2 | 3 | -15 | -1
COc1ccc(N2C(=O)CS(=O)C(c3ccccc3)C2=O)cc1 (stereo not drawn) | 0 | 5 | 0 | -2 | 1 | -7
CC(=O)/C(C(=N)N1CCN(C(c2ccccc2)c2ccccc2)CC1)=C(\C)O | 2 | -20 | -8 | -25 | 91* | 83*
CCC(=O)c1ccc(OC(=O)c2ccc(Br)o2)cc1 | 33* | -7 | 36* | -10 | 1 | 0
CC(=O)Nc1ccc(N2C(=O)c3cccc4c(O)ccc(c34)C2=O)cc1 | 147* | -17 | 64* | -23 | 29* | 28*
Cn1ccnc1SCC(=O)NC1CC1 | 5 | 2 | -4 | 49* | 3 | 17
Nc1c(N(Cc2ccco2)C(=O)c2ccccc2F)c(=O)[nH]c(=O)n1Cc1ccccc1 | 0 | -1 | -1 | 4 | 3 | 3
COc1ccc(CCNC(=O)C2CC2)cc1OC | 0 | 0 | 3 | 0 | -5 | 6
CC(C)Cn1c(N)c(C(=O)COC(=O)CCc2nc3ccccc3c(=O)[nH]2)c(=O)n(C)c1=O | 13 | -13 | 5 | 7 | 4 | 6
C#Cc1cccc(Nc2nc(NCc3ccccc3)nc3ccsc23)c1 | 11 | -18 | 3 | -11 | 27* | 23
N#Cc1c(N)c(C#N)c(-c2ccc(O)cc2)c2c1CCCC2 | 8 | -2 | 0 | 5 | 1 | 3
N#Cc1ccc(NC(=O)Nc2ccc(Oc3ccc(NC(=O)Nc4ccc(C#N)cc4)cc3)cc2)cc1 | 12 | -15 | 3 | -2 | 2 | 12
COc1ccc(NC(=O)c2c(Nc3ccccc3)sc(C(=O)c3ccc(F)cc3)c2N)cc1 | 14 | -15 | 4 | -14 | 13 | 28*
CCN(CC)S(=O)(=O)c1cccc(NC(=O)Nc2cccc(C(F)(F)F)c2)c1 | 15 | -16 | 9 | -15 | 11 | 34*
COc1cccc(C(C)(O)c2nc(-c3cnn(C)c3)cs2)c1 (stereo not drawn) | 2 | 3 | 2 | 0 | -4 | 5
